How the values were obtained:
[1] = target: Glutamate NMDA receptor; experiment: Affinity against 3[H]TCP binding to N-methyl-D-aspartate glutamate receptor in rat brain membranes; type: cell membranes
[2] = logD value was determined; type: physicochemical; details: octanol/water
[3] = pKa value was determined; type: physicochemical
[4] = Inhibitory activity against NMDA closed channel block; type: functional
Procedure, shortened: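 Oocytes (stage V-VI, defolliculated with 0.2% collagenase) were held 48-72 h at 18-22 °C in ND96 and superfused at ~4 mL/min. Controls were two 100 µM NMDA pulses 15 min apart. Cells then sat 30 min in 10 µM 7-chlorokynurenate plus inhibitor, were washed 1-2 min and retested with 100 µM NMDA. 100 µM kainate served as internal control. One application per cell.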

[5] = Inhibitory activity against NMDA open channel block; type: functional
Procedure, shortened: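 Superfused oocytes got a single inhibitor application per cell during NMDA response. Current at 300 s was normalized to the initial NMDA current. Inhibition = (mean control (NMDA alone) − test)/control × 100%.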

[6] = Ratio (closed/open) was determined; type: functional
Procedure, shortened: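 Oocytes injected with forebrain-derived RNA and held 48–72 h at 18–22 °C, then superfused. Open block: current 300 s after NMDA plus inhibitor, normalised to initial NMDA current, expressed as % of NMDA-alone controls, one application per cell. Closed block: 30 min inhibitor with 10 µM 7-chlorokynurenate, 1–2 min wash, then 100 µM NMDA, with 100 µM kainate as internal control. Ratio = closed/open IC50.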

Structure (SMILES) | Ki [1] [nM] | logD [2] | pKa [3] | IC50 [4] [nM] | IC50 [5] [nM] | Ratio [6]
Oc1cccc2[n+]1C1CC(c3ccoc3)(c3ccoc3)C2c2ccccc21 (racemic) | 3780 |  |  |  |  | 
COC(=O)C12CC(c3ccoc3)(c3ccoc3)C(c3ccccc31)c1cccc[n+]12 (racemic) | 39 |  |  |  |  | 
c1ccc2c(c1)C1CC(c3ccoc3)(c3ccoc3)C2c2c3ccccc3cc[n+]21 (racemic) | 19 |  |  |  |  | 
COc1ccc[n+]2c1C1c3ccccc3C2CC1(c1ccoc1)c1ccoc1 (racemic) | 19 |  |  |  |  | 
CCCCCCCCOc1cccc2c1C1c3cccc[n+]3C2CC1(c1ccoc1)c1ccoc1 (racemic) | 3380 |  |  |  |  | 
N#CC12CC(c3ccoc3)(c3ccoc3)C(c3ccccc31)c1cccc[n+]12 (racemic) | 10 |  |  |  |  | 
Oc1ccc[n+]2c1C1c3ccccc3C2CC1(c1ccoc1)c1ccoc1 (racemic) | 294 | 1.66 | 4.88 | 24800 | 557 | 44.6
Oc1cc(O)c2c(c1)C1CC(c3ccoc3)(c3ccoc3)C2c2cccc[n+]21 (racemic) | 125 |  |  |  |  | 
Oc1ccc2c(c1)C1CC(c3ccoc3)(c3ccoc3)C2c2cccc[n+]21 (racemic) | 29 |  |  |  |  | 
Fc1ccc2c(c1)C1c3cccc[n+]3C2CC1(c1ccoc1)c1ccoc1 (racemic) | 3.6 | 0.75 |  |  |  | 
Oc1ccc2c(c1)C1c3cccc[n+]3C2CC1(c1ccoc1)c1ccoc1 (racemic) | 2.1 | 0.32 | 8.8 | 1030 | 7.3 | 142
Oc1cccc2c1C1c3cccc[n+]3C2CC1(c1ccoc1)c1ccoc1 (racemic) | 1.8 | -0.81 | 8.6 | 3860 | 9.13 | 422
Brc1ccc(Br)c2c1C1CC(c3ccoc3)(c3ccoc3)C2c2cccc[n+]21 (racemic) | 345 |  |  |  |  | 
COc1cccc2c1C1c3cccc[n+]3C2CC1(c1ccoc1)c1ccoc1 (racemic) | 6 | -3.66 |  |  |  | 
CC12CC(c3ccoc3)(c3ccoc3)C(c3ccccc31)c1cccc[n+]12 (racemic) | 1.2 |  |  |  |  | 
Oc1ccc2[n+](c1)C1CC(c3ccoc3)(c3ccoc3)C2c2ccccc21 (racemic) | 1530 |  |  |  |  | 
Oc1cccc2c1C1c3cccc[n+]3C2CC1(c1ccccc1)c1ccccc1 (racemic) | 12 | 1.75 |  |  |  | 
COc1cc(OC)c2c(c1)C1CC(c3ccoc3)(c3ccoc3)C2c2cccc[n+]21 (racemic) | 3790 |  |  |  |  | 
OCc1cccc2c1C1c3cccc[n+]3C2CC1(c1ccoc1)c1ccoc1 (racemic) | 159 |  |  |  |  | 
COc1c(Cl)ccc2c1C1c3cccc[n+]3C2CC1(c1ccoc1)c1ccoc1 (racemic) | 64 |  |  |  |  | 
O=S(=O)([O-])c1cccc2c1C1c3cccc[n+]3C2CC1(c1ccoc1)c1ccoc1 (racemic) | > 10000 |  |  |  |  | 
c1ccc2c(c1)C1CC(c3ccoc3)(c3ccoc3)C2c2cccc[n+]21 (racemic) | 2 |  |  |  |  | 
c1ccc(C2(c3ccccc3)CC3c4ccccc4C2c2cccc[n+]23)cc1 (racemic) |  | -2.54 | 11.7 | 18100 | 32 | 564
O=C(O)c1ccc2c(c1)C1c3cccc[n+]3C2CC1(c1ccoc1)c1ccoc1 (racemic) | > 10000 | 1.76 |  |  |  | 
Clc1cccc2[n+]1C1CC(c3ccoc3)(c3ccoc3)C2c2ccccc21 (racemic) | 633 |  |  |  |  | 
Oc1c(Cl)ccc2c1C1c3cccc[n+]3C2CC1(c1ccoc1)c1ccoc1 (racemic) | 24 | -0.99 |  |  |  | 
CCOC1(OCC)C2c3ccccc3C([n+]3ccccc32)C1(C)C (racemic) |  |  | 12.2 | 14200 | 27 | 527
C[C@]12N[C@H](Cc3ccccc31)c1ccccc12 [DIZOCILPINE] |  |  | 5.81 | 40 | 23 | 1.6
c1ccc(C2(N3CCCCC3)CCCCC2)cc1 [PHENCYCLIDINE] |  |  | 9.97 | 450 | 270 | 1.7
